# Measured values as given in ChEMBL document CHEMBL1649410, “Discovery of 7-N-piperazinylthiazolo[5,4-d]pyrimidine analogues as a novel class of immunosuppressive agents with in vivo biological activity” (J Med Chem, 2011).
# Test system: Mus musculus
# Experiment: Toxicity in BALB/c mouse during cardiac allograft from C57BL/6 mouse at 40 mg/kg, po treatment started from day of transplantation for 30 days
# Format: organism-based
# Design: dose 40 mg/kg, route oral
# Details: in vivo, 720 h
# In short: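 Female mice aged 8-10 weeks, 20-25 g: C57BL/6 (H-2^b) donors, Balb/c (H-2^d) recipients. Recipients randomized to groups. Dosing 40 (mg/kg)/day by daily gavage. Vehicle 30% 2-hydroxypropyl-β-cyclodextrin given alone to controls (n = 6). […] Graft survival recorded in days. Student t test against vehicle group.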
row,SMILES,Activity
1,Nc1nc(N2CCN(C(=O)COc3ccc(Cl)cc3)CC2)c2nc(-c3cccnc3)sc2n1,Non-toxic

# Test system: Lymphocyte
# Experiment: Immunosuppressive activity in peripheral blood lymphocytes isolated from two individuals assessed as proliferation using [methyl-3H]thymidine by mixed lymphocyte reaction assay
# Format: functional, cell-based
# Details: Homo sapiens
# In short: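 Human PBMCs from heparinized blood of healthy donors, isolated over Lymphoprep, 1.6 × 10⁶ cells/mL in RPMI-1640 with 10% heat-inactivated FCS. Stimulators: RPMI1788 cells given 30 μg/mL mitomycin C, 20 min, 37 °C, washed, 0.6 × 10⁶ cells/mL. Cells mixed with diluted compound, 5 days at 37 °C in 5% CO₂. 1 μCi (methyl-³H)thymidine added for last 18 h; harvested, cpm counted. IC₅₀ from two independent experiments (mean).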
row,SMILES,IC50
1,Cc1cccc(N2CCN(c3nc(N)nc4sc(-c5ccc(F)cc5)nc34)CC2)c1,> 10000 nM
2,CCCCCc1nc2c(N3CCN(C(=O)COc4ccc(Cl)cc4)CC3)nc(N)nc2s1,690 nM
3,CC(c1ccc(F)cc1)c1nc2c(N3CCN(C(=O)COc4ccc(Cl)cc4)CC3)nc(N)nc2s1 (centres undefined),4380 nM
4,Nc1nc(N2CCN(Cc3ccccc3)CC2)c2nc(-c3ccc(F)cc3)sc2n1,> 10000 nM
5,Nc1nc(N2CCN(C(=O)COc3ccc(F)cc3)CC2)c2nc(-c3ccc(F)cc3)sc2n1,70 nM
6,Nc1nc(N2CCN(C(=O)COc3ccc(Cl)cc3)CC2)c2sc(-c3ccc(F)cc3)nc2n1,> 10000 nM
7,Nc1nc(N2CCN(C(=O)COc3ccc(Br)cc3)CC2)c2nc(-c3ccc(F)cc3)sc2n1,380 nM
8,Nc1nc(N2CCN(C(=O)COc3ccc(Cl)cc3)CC2)c2nc(-c3ccc(F)cc3)[nH]c2n1,800 nM
9,Nc1nc(N2CCN(C(=O)COc3ccc(Cl)cc3)CC2)c2nc(-c3ccc(F)cc3)sc2n1,490 nM
10,Nc1nc(N2CCN(S(=O)(=O)c3ccccc3)CC2)c2nc(-c3ccc(F)cc3)sc2n1,> 10000 nM
11,COc1ccc(OCC(=O)N2CCN(c3nc(N)nc4sc(-c5ccc(F)cc5)nc34)CC2)cc1,40 nM
12,Nc1nc(N2CCN(C(=O)COc3ccc(Cl)cc3)CC2)c2nc(-c3ccc(Cl)cc3)sc2n1,270 nM
13,CC(C)(Oc1ccc(Cl)cc1)C(=O)N1CCN(c2nc(N)nc3sc(-c4ccc(F)cc4)nc23)CC1,> 10000 nM
14,Cc1ccc(-c2nc3c(N4CCN(C(=O)COc5ccc(Cl)cc5)CC4)nc(N)nc3s2)cc1,350 nM
15,Nc1nc(N2CCN(C(=O)COc3ccc(F)cc3)CC2)c2nc(-c3cccnc3)sc2n1,12 nM
16,Cc1ccc(NC(=O)N2CCN(c3nc(N)nc4sc(-c5ccc(F)cc5)nc34)CC2)cc1,700 nM

row,SMILES,IC50
1,Nc1nc(N2CCN(C(=O)OCc3ccccc3)CC2)c2nc(-c3ccc(F)cc3)sc2n1,4900 nM
2,Nc1nc(N2CCNCC2)c2nc(-c3ccc(F)cc3)sc2n1,4300 nM
3,Nc1nc(N2CCN(C(=O)COc3ccc(Cl)cc3)CC2)c2nc(-c3cccnc3)sc2n1,50 nM
4,Cc1cccc(NC(=O)N2CCN(c3nc(N)nc4sc(-c5ccc(F)cc5)nc34)CC2)c1,300 nM
5,CCCCCN1CCN(c2nc(N)nc3sc(-c4ccc(F)cc4)nc23)CC1,> 10000 nM
6,Nc1nc(N2CCN(C(=O)COc3ccccc3)CC2)c2nc(-c3ccc(F)cc3)sc2n1,90 nM
7,Nc1nc(N2CCN(C(=O)COc3ccc(Cl)cc3)CC2)c2nc(-c3ccc(F)cc3)oc2n1,3000 nM
8,Nc1nc(N2CCN(C(=O)COc3ccc(Cl)cc3)CC2)c2nc(-c3ccccn3)sc2n1,230 nM
9,Nc1nc(N2CCN(C(=O)COc3ccc(Cl)cc3)CC2)c2nc(CCCCc3ccc(F)cc3)sc2n1,920 nM
10,Nc1nc(N2CCN(C(=O)COc3ccc(Cl)cc3)CC2)c2nc(CCc3ccc(F)cc3)sc2n1,4400 nM
11,Nc1nc(N2CCN(C(=O)COc3ccc(Cl)cc3)CC2)c2nc(-c3ccncc3)sc2n1,40 nM
12,Nc1nc(N2CCN(C(=O)COc3ccc(Cl)cc3)CC2)c2nc(CCOc3ccc(F)cc3)sc2n1,3540 nM
13,Nc1nc(N2CCN(C(=O)COc3ccc(Cl)cc3)CC2)c2nc(Cc3ccc(F)cc3)sc2n1,700 nM
14,Nc1nc(N2CCN(C(=O)COc3ccc(Cl)cc3)CC2)c2cc(-c3ccc(F)cc3)sc2n1,700 nM
15,COc1ccc(OCC(=O)N2CCN(c3nc(N)nc4sc(-c5cccnc5)nc34)CC2)cc1,12 nM

# Test system: Mus musculus
# Experiment: Suppression of cardiac allograft rejection of C57BL/6 mouse to BALB/c mouse assessed as surviving days at 40 mg/kg, po treatment started from day of transplantation for 30 days by immunosuppressive assay
# Format: functional
# Details: not given
# In short: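 Female mice aged 8-10 weeks and weighing 20-25 g. Donors were inbred C57BL/6 (H-2b) and recipients Balb/c (H-2d). Animals were randomly allocated and dosed by daily gavage in 30% 2-hydroxypropyl-β-cyclodextrin. […] Each graft was scored as surviving days, compared with vehicle by Student t test.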
row,SMILES,Survival
1,Nc1nc(N2CCN(C(=O)COc3ccc(Cl)cc3)CC2)c2nc(-c3cccnc3)sc2n1,>17 days
2,C/C=C/C[C@@H](C)[C@@H](O)[C@H]1C(=O)N[C@@H](CC)C(=O)N(C)CC(=O)N(C)[C@@H](CC(C)C)C(=O)N[C@@H](C(C)C)C(=O)N(C)[C@@H](CC(C)C)C(=O)N[C@@H](C)C(=O)N[C@H](C)C(=O)N(C)[C@@H](CC(C)C)C(=O)N(C)[C@@H](CC(C)C)C(=O)N(C)[C@@H](C(C)C)C(=O)N1C [CYCLOSPORINE],>30 days
